# Test results published in ChEMBL document CHEMBL1128419, “Orally active beta-lactam inhibitors of human leukocyte elastase. 3. Stereospecific synthesis and structure-activity relationships for 3,3-dialkylazetidin-2-ones” (J Med Chem, 1995).
# Tests used:
# [1] = biological target: T1, Neutrophil elastase (Homo sapiens) (UniProt P08246); test: In vitro inhibition of human leukocyte elastase (HLE), and the Kobs[I] is the second-order rate constant for the time dependent inactivation of HLE by the compound.
# T1 sequence (whole entry): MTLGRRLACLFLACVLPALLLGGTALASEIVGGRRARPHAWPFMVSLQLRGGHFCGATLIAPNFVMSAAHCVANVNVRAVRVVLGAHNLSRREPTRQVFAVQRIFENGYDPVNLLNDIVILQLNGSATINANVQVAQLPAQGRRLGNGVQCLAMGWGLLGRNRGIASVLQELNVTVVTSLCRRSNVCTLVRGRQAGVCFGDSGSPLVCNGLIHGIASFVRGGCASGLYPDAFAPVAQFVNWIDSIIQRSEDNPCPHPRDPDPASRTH
# [2] = biological target: T1, Neutrophil elastase (Homo sapiens); test: Compound at an peroral dose of 30 mpk was tested for the inhibition of HLE-induced lung hemorrhage in hamsters; assay type: functional
# Summary of the method: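 Hamster lung hemorrhage screen: 30 mg/kg given orally as Methocel suspension 30 min before intratracheal instillation of 50 units HLE/animal; sacrifice at 3 h, saline lung lavage, hemoglobin measured at 414 nm; % inhibition versus vehicle-treated animals, averaged over three animals per dose and time.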
# Cricetinae gen. sp. [3] = test: Oral effective dose required to inhibit HLE-induced lung hemorrhage in hamster; assay type: functional, Cricetulus griseus
# Summary of the method: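 Oral doses of 30, 10, 3, 1 (and 0.3) mg/kg as Methocel suspension given 30 min before intratracheal instillation of 50 units HLE/animal in hamsters; lungs lavaged 3 h later, hemoglobin read at 414 nm; % inhibition versus vehicle used to fit a dose-response curve for ED50.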
# Neutrophil elastase = biological target: T2, Neutrophil elastase (Homo sapiens, UniProt P08246); test: In vitro human leukocyte elastase (HLE) inhibition, and the Kobs[I] is the second-order rate constant for the time dependent inactivation of HLE by the compound.
# T2 sequence (P08246 whole entry): T1 sequence (whole entry)
# Cricetinae gen. sp. [4] = test: Compound at an peroral dose of 100 mpk was tested for the inhibition of HLE-induced lung hemorrhage in hamsters; assay type: functional, Cricetulus griseus; conditions: po
K obs / 1 [1],inhibition [2],Ki (Neutrophil elastase),SMILES,ED50 (Cricetinae gen. sp. [3]),inhibition in vivo at 100 mg/kg (Cricetinae gen. sp. [4])
200 M⁻¹ s⁻¹,,,CC[C@]1(C)C(=O)N(C(=O)NCc2ccccc2)[C@@H]1Oc1ccc(C(=O)O)cc1,,
160 M⁻¹ s⁻¹,,,CC[C@]1(C)C(=O)N(C(=O)NCc2ccccc2)[C@H]1Oc1ccc(C(=O)O)cc1,,
2000 M⁻¹ s⁻¹,70%,,CC[C@@]1(C)C(=O)N(C(=O)NCc2ccccc2)[C@H]1Oc1ccc(C(=O)O)cc1,,
3300 M⁻¹ s⁻¹,52%,,CCC[C@@]1(CC)C(=O)N(C(=O)NCc2ccccc2)[C@H]1Oc1ccc(C(=O)O)cc1,,
5200 M⁻¹ s⁻¹,78%,,CCCC1(CC)C(=O)N(C(=O)NCc2ccccc2)C1Oc1ccc(C(=O)O)cc1 (stereo not drawn),,
21 M⁻¹ s⁻¹,,,CC(C)[C@@]1(C)C(=O)N(C(=O)NCc2ccccc2)[C@H]1Oc1ccc(C(=O)O)cc1,,
220 M⁻¹ s⁻¹,,,CC[C@@]1(C)C(=O)N(C(=O)NCc2ccccc2)[C@@H]1Oc1ccc(C(=O)O)cc1,,
,,51 µM,CCC[C@@]1(C)C(=O)N(C(=O)NCc2ccccc2)[C@@H]1Oc1ccc(C(=O)O)cc1,,
4400 M⁻¹ s⁻¹,36%,,CCCC[C@]1(CC)C(=O)N(C(=O)NCc2ccccc2)[C@H]1Oc1ccc(C(=O)O)cc1,,
1900 M⁻¹ s⁻¹,,,CCC[C@@]1(C)C(=O)N(C(=O)NCc2ccccc2)[C@H]1Oc1ccc(C(=O)O)cc1,,49%
2500 M⁻¹ s⁻¹,56%,,CCCC1(CCC)C(=O)N(C(=O)NCc2ccccc2)C1Oc1ccc(C(=O)O)cc1 (stereo not drawn),,
1900 M⁻¹ s⁻¹,46%,,CC[C@@]1(COC)C(=O)N(C(=O)NCc2ccccc2)[C@H]1Oc1ccc(C(=O)O)cc1,,
280 M⁻¹ s⁻¹,,,CC1(C)C(=O)N(C(=O)NCc2ccccc2)C1Oc1ccc(C(=O)O)cc1 (stereo not drawn),,

# Continued, compound first:
SMILES,K obs / 1 [1],inhibition [2],Ki (Neutrophil elastase),ED50 (Cricetinae gen. sp. [3]),inhibition in vivo at 100 mg/kg (Cricetinae gen. sp. [4])
CCC[C@]1(CC)C(=O)N(C(=O)N[C@H](CC)c2ccccc2)[C@H]1Oc1ccc(C(=O)O)cc1,35500 M⁻¹ s⁻¹,52%,,,
CCC[C@]1(CC)C(=O)N(C(=O)N[C@H](C)c2ccccc2)[C@H]1Oc1ccc(C(=O)O)cc1,4500 M⁻¹ s⁻¹,61%,,,
CCC[C@@H](NC(=O)N1C(=O)[C@](C)(CC)[C@@H]1Oc1ccc(C(=O)O)cc1)c1ccccc1,152000 M⁻¹ s⁻¹,94%,,1.5 mg/kg,
CC[C@H](NC(=O)N1C(=O)[C@](C)(CC)[C@@H]1Oc1ccc(C(=O)O)cc1)c1ccccc1,4700 M⁻¹ s⁻¹,22%,,,
CC[C@@]1(C)C(=O)N(C(=O)N[C@H](C)c2ccccc2)[C@H]1Oc1ccc(C(=O)O)cc1,15200 M⁻¹ s⁻¹,82%,,,
C=CC[C@@]1(CC)C(=O)N(C(=O)NCc2ccccc2)[C@H]1Oc1ccc(C(=O)O)cc1,2000 M⁻¹ s⁻¹,51%,,,
CC[C@@]1(C)C(=O)N(C(=O)N[C@@H](C)c2ccccc2)[C@H]1Oc1ccc(C(=O)O)cc1,4800 M⁻¹ s⁻¹,13%,,,
CC[C@@H](NC(=O)N1C(=O)[C@](C)(CC)[C@@H]1Oc1ccc(C(=O)O)cc1)c1ccccc1,91000 M⁻¹ s⁻¹,98%,,3.7 mg/kg,
C=CC[C@]1(CC)C(=O)N(C(=O)NCc2ccccc2)[C@H]1Oc1ccc(C(=O)O)cc1,2800 M⁻¹ s⁻¹,56%,,,
CC[C@@]1(Cc2ccccc2)C(=O)N(C(=O)NCc2ccccc2)[C@H]1Oc1ccc(C(=O)O)cc1,84 M⁻¹ s⁻¹,,,,
CC[C@]1(Cc2ccccc2)C(=O)N(C(=O)NCc2ccccc2)[C@H]1Oc1ccc(C(=O)O)cc1,90 M⁻¹ s⁻¹,,,,
CC[C@@]1(C(C)C)C(=O)N(C(=O)NCc2ccccc2)[C@H]1Oc1ccc(C(=O)O)cc1,10 M⁻¹ s⁻¹,13%,,,
CCC1(CC)C(=O)N(C(=O)NCc2ccccc2)[C@]1(C)Oc1ccc(C(=O)O)cc1,1500 M⁻¹ s⁻¹,59%,,,
CCC(C)[C@]1(CC)C(=O)N(C(=O)NCc2ccccc2)[C@H]1Oc1ccc(C(=O)O)cc1 (stereo partly drawn),1200 M⁻¹ s⁻¹,23%,,,
CC[C@@]1(C)C(=O)N(C(=O)N[C@H](C)c2ccccc2)[C@@H]1Oc1ccc(C(=O)O)cc1,400 M⁻¹ s⁻¹,,,,
C[C@]1(Oc2ccc(C(=O)O)cc2)N(C(=O)NCc2ccccc2)C(=O)C12CCCC2,1900 M⁻¹ s⁻¹,8%,,,
CCC[C@@H](NC(=O)N1C(=O)[C@@](CC)(CCC)[C@@H]1Oc1ccc(C(=O)O)cc1)c1ccccc1,60000 M⁻¹ s⁻¹,53%,,,
